The source of these data is ChEMBL document CHEMBL1938298, “Synthesis and characterization of [¹²⁵I]2-iodo N-[(S)-{(S)-1-methylpiperidin-2-yl}(phenyl)methyl]3-trifluoromethyl-benzamide as novel imaging probe for glycine transporter 1” (Bioorg Med Chem, 2011).

Data set [1] concerns the target T1, Sodium- and chloride-dependent glycine transporter 1 (Rattus norvegicus) (UniProt P28572).
T1 sequence (whole entry): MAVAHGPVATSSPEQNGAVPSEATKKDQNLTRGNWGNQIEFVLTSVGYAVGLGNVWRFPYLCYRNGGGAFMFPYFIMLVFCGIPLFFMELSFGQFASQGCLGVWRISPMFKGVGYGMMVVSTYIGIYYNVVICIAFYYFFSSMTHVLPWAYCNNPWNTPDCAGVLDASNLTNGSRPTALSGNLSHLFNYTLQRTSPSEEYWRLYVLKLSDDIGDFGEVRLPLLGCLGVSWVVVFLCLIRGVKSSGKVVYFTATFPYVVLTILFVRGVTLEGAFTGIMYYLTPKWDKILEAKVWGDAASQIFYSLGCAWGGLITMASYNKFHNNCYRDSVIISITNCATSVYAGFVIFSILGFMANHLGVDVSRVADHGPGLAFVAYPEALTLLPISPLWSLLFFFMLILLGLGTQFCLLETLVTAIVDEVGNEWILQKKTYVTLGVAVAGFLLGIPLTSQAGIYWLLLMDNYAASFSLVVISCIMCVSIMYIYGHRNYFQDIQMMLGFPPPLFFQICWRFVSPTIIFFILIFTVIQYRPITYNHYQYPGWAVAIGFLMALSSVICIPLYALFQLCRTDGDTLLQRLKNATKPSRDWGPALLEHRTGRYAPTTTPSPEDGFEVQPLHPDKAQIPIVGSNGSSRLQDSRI
The data set can be described thus: Binding affinity to GlyT1 in rat brain cerebellum at 0.03 to 0.04 nM preincubated for 20 mins in binding buffer before compound addition measured after 30 mins by autoradiography in presence of 0.01 mM NMDA receptor glycine site antagonist L-701,324 relative to control. Particulars: tested as the 125I-labelled form. The format is tissue-based. In outline:
(§1)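 Rat brain sagittal sections (20 µm) preincubated 20 min at 25 °C in Tris-HCl buffer pH 7.5 (NaCl, KCl, MgCl2, CaCl2), then 30 min at 25 °C with [125I] tracer (100 kBq, 0.03–0.04 nM) plus competitor (10 µM; glycine 1 or 10 mM). Cold washes, imaging plate 3 days, ROI PSL minus background per mm². % control from ≥triplicate slices, three rats.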

Data set [2] deals with T1, Sodium- and chloride-dependent glycine transporter 1 (Rattus norvegicus). The data set can be described thus: Binding affinity to GlyT1 in rat brain hippocampus at 0.03 to 0.04 nM preincubated for 20 mins in binding buffer before compound addition measured after 30 mins by autoradiography in presence of 0.01 mM GlyT1 inhibitor ALX5407 relative to control. The format is tissue-based. The settings on record: tested as the 125I-labelled form. In outline: as §1

The target is the same in data set [3]. The data set can be described thus: Binding affinity to GlyT1 in rat brain striatum at 0.03 to 0.04 nM preincubated for 20 mins in binding buffer before compound addition measured after 30 mins by autoradiography in presence of 10 mM GlyT1 substrate glycine relative to control. The format is tissue-based. The settings on record: tested as the 125I-labelled form.

For data set [4] the target is unchanged. The data set can be described thus: Binding affinity to GlyT1 in rat brain thalamus at 0.03 to 0.04 nM preincubated for 20 mins in binding buffer before compound addition measured after 30 mins by autoradiography in presence of 1 mM GlyT1 substrate glycine relative to control. The format is tissue-based. Particulars: tested as the 125I-labelled form.
Data set [5] deals with Mus musculus. The experiment in a line: In vivo binding affinity to GlyT1 in ddY mouse brain striatum at 33.3 kBq, iv after 30 mins in presence of N-Me-SSR504734 2 mg/kg, iv administered 15 mins prior to compound administration relative to control. In kind it is functional, organism-based. Details: dose 2 mg/kg. The settings on record: tested as the 125I-labelled form.
The target in data set [6] is T1, Sodium- and chloride-dependent glycine transporter 1 (Rattus norvegicus). The experiment in a line: Binding affinity to GlyT1 in rat brain medullary region at 0.03 to 0.04 nM preincubated for 20 mins in binding buffer before compound addition measured after 30 mins by autoradiography in presence of 0.01 mM GlyT1 inhibitor SSR504734 relative to control. The format is tissue-based. The settings on record: tested as the 125I-labelled form. In outline:
as §1

Data set [7] deals with Mus musculus. The data set can be described thus: In vivo binding affinity to GlyT1 in ddY mouse brain cerebellum at 200 kBq, iv after 60 mins by autoradiography relative to control. The format is functional, organism-based. The settings on record: tested as the 125I-labelled form. The gist of the method: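 Ex vivo autoradiography in mice given 200 kBq [125I]tracer i.v. and killed at 60 min. Brains were removed, frozen on dry ice and cut into 20 µm sagittal cryosections, which were exposed to an imaging plate for 7 days. Regional signal was quantified as PSL/mm² (n = 5) and compared to control by Kruskal–Wallis with Dunn's post-test.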

Data set [8] concerns the target T1, Sodium- and chloride-dependent glycine transporter 1 (Rattus norvegicus). The data set can be described thus: Binding affinity to GlyT1 in rat brain thalamus at 0.03 to 0.04 nM preincubated for 20 mins in binding buffer before compound addition measured after 30 mins by autoradiography in presence of 0.01 mM GlyT1 inhibitor SSR504734 relative to control. The settings on record: tested as the 125I-labelled form. The format is tissue-based.

For data set [9] the target is unchanged. The experiment in a line: Binding affinity to GlyT1 in rat brain thalamus at 0.03 to 0.04 nM preincubated for 20 mins in binding buffer before compound addition measured after 30 mins by autoradiography in presence of GlyT1 inhibitor N-Me-SSR504734 relative to control. The format is tissue-based. The settings on record: tested as the 125I-labelled form.

Data set [10] shares this target. The data set can be described thus: Binding affinity to GlyT1 in rat brain hippocampus at 0.03 to 0.04 nM preincubated for 20 mins in binding buffer before compound addition measured after 30 mins by autoradiography in presence of 0.01 mM GlyT1 inhibitor HPCP relative to control. Particulars: tested as the 125I-labelled form. The format is tissue-based. The gist of the method: as §1

The test system of data set [11] is Mus musculus. The experiment in a line: In vivo binding affinity to GlyT1 in ddY mouse brain cortex at 33.3 kBq, iv after 30 mins in presence of SSR504734 2 mg/kg, iv administered 15 mins prior to compound administration relative to control. The format is functional, organism-based. Set-up: dose 2 mg/kg. The settings on record: tested as the 125I-labelled form. In outline: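 Blocking study in male ddY mice (6 weeks, 30–35 g). The blocker (2 mg/kg in 30% DMSO/saline) was injected i.v. 15 min before about 33.3 kBq [125I]tracer i.v.; mice were killed at 30 or 60 min. Brains were divided into cortex, corpus callosum, hippocampus, thalamus, midbrain, medulla and cerebellum, weighed and gamma-counted as % dose/g. Values are mean ± SD, n = 5–6, compared to control by Kruskal–Wallis with Dunn's post-test.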

Data set [12] relates to Mus musculus. The experiment in a line: In vivo binding affinity to GlyT1 in ddY mouse brain midbrain at 33.3 kBq, iv after 30 mins in presence of nonradioactive compound 2 mg/kg, iv administered 15 mins prior to compound administration relative to control. In kind it is functional.
Data set [13] in a line: Metabolic stability in ddY mouse brain assessed as compound remaining at 185 kBq after 5 mins by radio-TLC. The format is ADME, tissue-based. The settings on record: read-out: Stability.
A further data set has as its system Intestine. The experiment in a line: Drug uptake in ddY mouse intestine at 11.1 kBq, iv after 30 min by gamma counting. The format is ADME, organism-based. The settings on record: in vivo, 0.5 h. In outline: (§2)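 Male ddY mice (6 weeks, 30–35 g) received about 11.1 kBq [125I]tracer in 0.1 mL i.v. via tail vein. Killed at set times, organs dissected and weighed, radioactivity gamma counted. Reported as % injected dose/g tissue, mean ± SD, n = 5–6.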

For another data set, the system named is Blood. The data set can be described thus: Drug uptake in ddY mouse blood at 11.1 kBq, iv after 180 min by gamma counting. The format is ADME, organism-based. The settings on record: in vivo, 3 h. The gist of the method: as §2
In the next data set the test system is Lung. The data set can be described thus: Drug uptake in ddY mouse lung at 11.1 kBq, iv after 0.5 min by gamma counting. In kind it is ADME, organism-based. Particulars: in vivo. The gist of the method: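 Male ddY mice (6 weeks, 30–35 g) were given about 11.1 kBq of [125I]tracer in 0.1 mL i.v. via the tail vein. At each time point the animals were killed and organs dissected, weighed and gamma-counted. Uptake is expressed as % injected dose per gram of tissue, mean ± SD, n = 5–6.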

Activity calls are given as the source filed them. The rule behind the calls is not given here.

`CN1CCCC[C@H]1[C@@H](NC(=O)c1cccc(C(F)(F)F)c1I)c1ccccc1`: the Activity in data set [1] came out at 87.1%; in data set [2], 63.2%; in data set [3], 47.6%; in data set [4], 108%; in [6], 31.7%; in data set [8] it was 29.6%. The Activity in [9] amounted to 25.1%; in data set [10] it was 55.9%. For the same molecule, the result in the data set with Mus musculus [5] and with Mus musculus [7] was Active. In addition, the result with Mus musculus [11] was inactive.
On to `CN1CCCC[C@H]1[C@@H](NC(=O)c1cccc(C(F)(F)F)c1[125I])c1ccccc1`, for which the Activity in the data set with Mus musculus [12] amounted to 48%. For the same molecule, the remaining at 5 min in data set [13] came out at 92%. The Drug uptake in the data set on Intestine stood at 5.76 % ID/g; in the data set on Blood, 0.85 % ID/g; in the data set on Lung it was 17.19 % ID/g.
